Data reported in ChEMBL document CHEMBL4028914, “Structure-Based Design of 6-Chloro-4-aminoquinazoline-2-carboxamide Derivatives as Potent and Selective p21-Activated Kinase 4 (PAK4) Inhibitors” (J Med Chem, 2018).
Active and inactive are the calls of the source. No cut-off for these calls is given here.

Key:
Homo sapiens = organism: Homo sapiens; experiment: Selectivity index, ratio of Ki for human PAK1 to Ki for human PAK4
Outline: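 Ratio of PAK1 Ki to PAK4 Ki, both taken from the FRET-based Z′-Lyte assay.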

[1] = biological target: T1, Serine/threonine-protein kinase PAK 4 (Homo sapiens, UniProt O96013); experiment: Binding affinity to biotin-labeled human truncated PAK4 kinase domain by surface plasmon resonance assay
Outline: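 Binding to the truncated PAK4 was measured by SPR with multiconcentration kinetic analysis. Kd was taken from a 1:1 binding model fit.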
Target sequence in this assay (O96013 whole entry, the tested form may be a part): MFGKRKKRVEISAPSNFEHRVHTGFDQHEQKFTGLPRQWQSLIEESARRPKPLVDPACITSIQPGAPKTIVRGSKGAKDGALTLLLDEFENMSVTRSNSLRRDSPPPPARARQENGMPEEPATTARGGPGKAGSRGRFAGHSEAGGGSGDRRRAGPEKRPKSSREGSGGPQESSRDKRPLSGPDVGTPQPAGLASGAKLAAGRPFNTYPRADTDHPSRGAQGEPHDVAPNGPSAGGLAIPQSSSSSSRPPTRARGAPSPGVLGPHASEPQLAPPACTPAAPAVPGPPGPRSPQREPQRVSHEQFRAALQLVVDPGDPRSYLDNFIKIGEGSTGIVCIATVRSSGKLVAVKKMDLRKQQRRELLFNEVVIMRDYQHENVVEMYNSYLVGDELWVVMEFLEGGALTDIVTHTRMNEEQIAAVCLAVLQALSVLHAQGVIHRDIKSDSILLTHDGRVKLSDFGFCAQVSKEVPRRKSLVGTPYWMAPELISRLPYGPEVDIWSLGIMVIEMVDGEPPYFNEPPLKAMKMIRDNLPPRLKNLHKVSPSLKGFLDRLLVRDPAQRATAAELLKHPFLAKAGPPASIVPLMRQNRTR

[2] = biological target: T1, Serine/threonine-protein kinase PAK 4; experiment: Inhibition of human PAK4 kinase domain using coumarin and fluorescein-labeled ser/thr20 peptide as substrate preincubated for 15 mins followed by ATP addition measured after 60 mins by Z'-Lyte assay
Target sequence in this assay (O96013 whole entry, the tested form may be a part): as above

[3] = biological target: T2, Serine/threonine-protein kinase PAK 1 (Homo sapiens, UniProt Q13153); experiment: Inhibition of human PAK1 kinase domain using coumarin and fluorescein-labeled ser/thr19 peptide as substrate preincubated for 15 mins followed by ATP addition measured after 60 mins by Z'-Lyte assay
Outline: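 FRET-based Z′-Lyte kinase assay run per the kit instructions. Ki values are the average of at least two duplicate experiments; SEM < ±20%.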

A549 [4] = experiment: Antimigratory activity against human A549 cells at 0.5 to 10 uM after 48 hrs by wound healing assay; assay type: functional, cell-based
HEK293 [5] = experiment: Antimigratory activity against human HEK293 cells at 0.5 to 10 uM after 24 hrs by transwell assay; assay type: functional, cell-based
[6] = biological target: T1, Serine/threonine-protein kinase PAK 4; experiment: Inhibition of human PAK4 in human A549 cells assessed as decrease in phosphorylation levels of LIMK1 by Western blotting method; assay type: cell-based
Target sequence in this assay (O96013 whole entry, looked up, the tested form may be a part): as the sequence (O96013 whole entry, the tested form may be a part) above

[7] = biological target: T1, Serine/threonine-protein kinase PAK 4; experiment: Inhibition of human PAK4 in human A549 cells assessed as decrease in phosphorylation of GEF-H1 at Ser810 residue up to 10 uM by Western blotting method; assay type: cell-based
Target sequence in this assay (O96013 whole entry, looked up, the tested form may be a part): as the sequence (O96013 whole entry, the tested form may be a part) above

[8] = biological target: T1, Serine/threonine-protein kinase PAK 4; experiment: Inhibition of human PAK4 in human A549 cells assessed as decrease in phosphorylation levels of cofilin by Western blotting method; assay type: cell-based
Target sequence in this assay (O96013 whole entry, looked up, the tested form may be a part): as the sequence (O96013 whole entry, the tested form may be a part) above

[9] = biological target: T1, Serine/threonine-protein kinase PAK 4; experiment: Inhibition of GST-tagged human PAK4 (295 to 591 residues) expressed in Baculovirus expression system at 0.1 uM by Z'-Lyte assay relative to control
Target sequence in this assay (O96013 whole entry, looked up, the tested form may be a part): as the sequence (O96013 whole entry, the tested form may be a part) above

NCI-H460 [10] = experiment: Antiinvasive activity against human NCI-H460 cells at 0.5 to 10 uM after 24 hrs by transwell assay; assay type: functional, cell-based
[11] = biological target: T1, Serine/threonine-protein kinase PAK 4; experiment: Inhibition of human PAK4 in human A549 cells assessed as decrease in phosphorylation levels of PAK4 at Ser474 residue by Western blot method; assay type: cell-based
Target sequence in this assay (O96013 whole entry, looked up, the tested form may be a part): as the sequence (O96013 whole entry, the tested form may be a part) above

HEK293 [12] = experiment: Antiinvasive activity against human HEK293 cells at 0.5 to 10 uM after 24 hrs by transwell assay; assay type: functional, cell-based
NCI-H460 [13] = experiment: Antimigratory activity against human NCI-H460 cells at 0.5 to 10 uM after 24 hrs by transwell assay; assay type: functional, cell-based
[14] = biological target: T1, Serine/threonine-protein kinase PAK 4; experiment: Inhibition of human PAK4 in human A549 cells assessed as decrease in MMP2 expression up to 10 uM by Western blotting method; assay type: cell-based
Target sequence in this assay (O96013 whole entry, looked up, the tested form may be a part): as the sequence (O96013 whole entry, the tested form may be a part) above

A549 [15] = experiment: Antimigratory activity against human A549 cells at 0.5 to 10 uM after 24 hrs by transwell assay; assay type: functional, cell-based
A549 [16] = experiment: Antiinvasive activity against human A549 cells at 0.5 to 10 uM after 24 hrs by transwell assay; assay type: functional, cell-based
A549 [17] = experiment: Antiproliferative activity against human A549 cells up to 72 hrs by MTT assay; assay type: functional, cell-based
[18] = biological target: T2, Serine/threonine-protein kinase PAK 1; experiment: Inhibition of PAK1 (unknown origin)
[19] = biological target: T1, Serine/threonine-protein kinase PAK 4; experiment: Inhibition of PAK4 (unknown origin) using histone H3 as substrate
Target sequence in this assay (O96013 whole entry, the tested form may be a part): as above

T2 sequence (Q13153 whole entry, the tested form may be a part): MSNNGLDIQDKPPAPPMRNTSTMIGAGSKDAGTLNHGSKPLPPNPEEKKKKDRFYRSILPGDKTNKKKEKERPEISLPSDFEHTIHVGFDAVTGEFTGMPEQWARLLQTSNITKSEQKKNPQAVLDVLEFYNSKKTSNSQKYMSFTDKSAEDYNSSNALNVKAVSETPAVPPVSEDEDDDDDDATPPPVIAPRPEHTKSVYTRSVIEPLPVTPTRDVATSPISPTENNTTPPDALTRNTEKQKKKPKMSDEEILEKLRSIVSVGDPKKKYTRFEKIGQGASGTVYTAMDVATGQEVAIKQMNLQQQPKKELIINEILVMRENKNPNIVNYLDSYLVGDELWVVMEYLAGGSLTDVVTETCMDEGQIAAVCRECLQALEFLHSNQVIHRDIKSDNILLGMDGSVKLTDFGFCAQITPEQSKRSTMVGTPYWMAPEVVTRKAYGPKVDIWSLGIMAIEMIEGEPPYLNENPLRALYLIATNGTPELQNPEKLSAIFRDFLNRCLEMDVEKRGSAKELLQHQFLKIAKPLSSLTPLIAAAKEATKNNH

Ratio Ki (Homo sapiens)	Kd [1] [µM]	Ki [2] [µM]	Ki [3] [µM]	inhibition [6]	inhibition [7]	inhibition [8]	inhibition [9] [%]	inhibition [11]	inhibition [14]	IC50 [18] [µM]	IC50 [19] [µM]	SMILES	Activity (A549 [4])	Activity (HEK293 [5])	Activity (NCI-H460 [10])	Activity (HEK293 [12])	Activity (NCI-H460 [13])	Activity (A549 [15])	Activity (A549 [16])	Activity (A549 [17])
172	0.016	0.016	2.75	–	–	–	–	–	–	–	–	O=C(c1nc(Nc2cc(C3CC3)[nH]n2)c2cc(Cl)ccc2n1)N1CCNCC1	–	–	–	–	–	–	–	–
346	–	–	–	Dose-dependent effect	Active	Dose-dependent effect	> 80	Dose-dependent effect	Active	–	–	C[C@@H]1CN(C(=O)c2nc(Nc3cc(C4CC4)[nH]n3)c3cc(Cl)ccc3n2)CCN1	Active	inactive	inactive	inactive	inactive	Active	Active	Active
–	–	–	–	–	–	–	–	–	–	48.4	14.9	COc1cccc(Nc2nc(NCC3CCCO3)c3ccccc3n2)c1 (stereo unspecified)	–	–	–	–	–	–	–	–
